In ChEMBL document CHEMBL3045489, “Synthesis, fungicidal activity, and QSAR of a series of 2-dichlorophenyl-3-triazolylpropyl ethers” (J Agric Food Chem, 2000):
Values after ≈ are worked out from the molar mass of the structure shown.

What was measured:
[1] = tested on: Fusarium graminearum; assay: Antifungal activity against Fusarium graminearum assessed as inhibition of radial growth on potato dextrose; format: functional, organism-based
Method in brief: (§1)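 Radial growth inhibition on potato dextrose or Czapek agar across 100-0.1 mg L-1. ED50 calculated for each compound.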

[2] = tested on: Uromyces appendiculatus; assay: Fungicidal activity against Uromyces appendiculatus inoculated in Phaseolus vulgaris placed in growth room after 24 hr incubation assessed as direct protection after 6 to 10 days; format: functional
Method in brief: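 Bean plants grown at 22 ± 1 °C, 80 ± 10% RH. Compound in acetone/water (1:4 v/v) with Tween 20 (0.4 mg mL-1) was sprayed on leaves until moist at 100 to 0.001 mg L-1. One day later leaves were inoculated with U. appendiculatus uredospores (1 × 10^5 spores mL-1), held 24 h at 22 ± 2 °C and 100% RH, then moved to the growth room. Scored at 6, 8 and 10 days as MIC.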

[3] = tested on: Ustilago maydis; assay: Antifungal activity against Ustilago maydis assessed as inhibition of radial growth on potato dextrose; format: functional, organism-based; conditions: Mycosarcoma maydis
[4] = tested on: Cercospora beticola; assay: Antifungal activity against Cercospora beticola assessed as inhibition of radial growth on potato dextrose; format: functional, organism-based; method in brief: as §1
[5] = tested on: Bipolaris maydis; assay: Antifungal activity against Cochliobolus heterostrophus assessed as inhibition of radial growth on potato dextrose; format: functional, organism-based; method in brief: as §1
[6] = tested on: Botrytis cinerea; assay: Antifungal activity against Botryotinia fuckelianaassessed as inhibition of radial growth on potato dextrose; format: functional, organism-based; method in brief: as §1
[7] = tested on: Podosphaera fuliginea; assay: Fungicidal activity against Podosphaera fuliginea inoculated in […] placed in growth room after 24 hr incubation assessed as direct protection after 6 to 10 days; format: functional
[8] = tested on: Oculimacula yallundae; assay: Antifungal activity against Oculimacula yallundae assessed as inhibition of radial growth on potato dextrose; format: functional, organism-based; method in brief: as §1
[9] = tested on: Pyrenophora teres; assay: Antifungal activity against Pyrenophora teres assessed as inhibition of radial growth on potato dextrose; format: functional, organism-based
[10] = tested on: Podosphaera fuliginea; assay: Fungicidal activity against Podosphaera fuliginea inoculated in […] placed in growth room after 24 hr incubation assessed as disease cure after 24 hr of inoculation; format: functional

**Q.** What does the source list for `Clc1ccc(C(COCc2ccc3ccccc3c2)Cn2cncn2)c(Cl)c1` (racemic)?
**A.** EC50 [1]: 130 µg/mL (≈ 315 µM); MIC [2]: 120 µg/mL (≈ 291 µM); EC50 [3]: 0.18 µg/mL (≈ 0.437 µM); EC50 [4]: 0.23 µg/mL (≈ 0.558 µM); EC50 [5]: 0.15 µg/mL (≈ 0.364 µM); EC50 [6]: 2.8 µg/mL (≈ 6.79 µM); MIC [7]: 50 µg/mL (≈ 121 µM); EC50 [8]: 1 µg/mL (≈ 2.43 µM); EC50 [9]: 0.25 µg/mL (≈ 0.606 µM)

**Q.** How did the MIC [10] turn out when `Clc1ccc(C(COCc2ccc(-c3ccccc3)cc2)Cn2cncn2)c(Cl)c1` (racemic) was run?
**A.** 6 µg/mL (≈ 13.7 µM)

**Q.** And the EC50 [1]?
**A.** > 200 µg/mL

**Q.** And the MIC [2]?
**A.** 28 µg/mL (≈ 63.9 µM)

**Q.** What about the EC50 [3] of the same compound?
**A.** 0.03 µg/mL (≈ 0.0684 µM)

**Q.** And the EC50 [4]?
**A.** 0.18 µg/mL (≈ 0.411 µM)

**Q.** What about the EC50 [5] of the same compound?
**A.** 0.18 µg/mL (≈ 0.411 µM)

**Q.** What about the EC50 [6] of the same compound?
**A.** 2.8 µg/mL (≈ 6.39 µM)

**Q.** And the MIC [7]?
**A.** 10 µg/mL (≈ 22.8 µM)

**Q.** What about the EC50 [8] of the same compound?
**A.** 0.5 µg/mL (≈ 1.14 µM)

**Q.** What about the EC50 [9] of the same compound?
**A.** 0.55 µg/mL (≈ 1.25 µM)

**Q.** How did the EC50 [1] turn out when `Clc1ccc(C(COCc2cccc(Oc3ccccc3)c2)Cn2cncn2)c(Cl)c1` (racemic) was run?
**A.** > 200 µg/mL

**Q.** What about the MIC [2] of the same compound?
**A.** 50 µg/mL (≈ 110 µM)

**Q.** And the EC50 [3]?
**A.** 0.16 µg/mL (≈ 0.352 µM)

**Q.** And the EC50 [4]?
**A.** 0.14 µg/mL (≈ 0.308 µM)

**Q.** What about the EC50 [5] of the same compound?
**A.** 150 µg/mL (≈ 330 µM)

**Q.** And the EC50 [6]?
**A.** 8 µg/mL (≈ 17.6 µM)

**Q.** What about the MIC [7] of the same compound?
**A.** 12 µg/mL (≈ 26.4 µM)

**Q.** What about the EC50 [8] of the same compound?
**A.** 5 µg/mL (≈ 11 µM)

**Q.** And the EC50 [9]?
**A.** 0.85 µg/mL (≈ 1.87 µM)

**Q.** What does the source list for `Clc1ccc(C(COCc2ccc(OCc3ccccc3)cc2)Cn2cncn2)c(Cl)c1` (racemic)?
**A.** EC50 [1]: > 200 µg/mL; MIC [2]: 35 µg/mL (≈ 74.7 µM); EC50 [3]: 0.14 µg/mL (≈ 0.299 µM); EC50 [4]: 0.2 µg/mL (≈ 0.427 µM); EC50 [5]: 0.15 µg/mL (≈ 0.32 µM); EC50 [6]: 3.5 µg/mL (≈ 7.47 µM); MIC [7]: 10 µg/mL (≈ 21.4 µM); EC50 [8]: 0.5 µg/mL (≈ 1.07 µM); EC50 [9]: 0.22 µg/mL (≈ 0.47 µM)

**Q.** With `Clc1ccc(C(COCc2ccc(OCc3cccc(OCc4ccccc4)c3)cc2)Cn2cncn2)c(Cl)c1` (racemic) as the compound, how does the EC50 [1] read?
**A.** > 200 µg/mL

**Q.** What about the MIC [2] of the same compound?
**A.** 140 µg/mL (≈ 244 µM)

**Q.** And the EC50 [3]?
**A.** 0.2 µg/mL (≈ 0.348 µM)

**Q.** And the EC50 [4]?
**A.** 0.9 µg/mL (≈ 1.57 µM)

**Q.** And the EC50 [6]?
**A.** 25 µg/mL (≈ 43.5 µM)

**Q.** What about the EC50 [8] of the same compound?
**A.** 1.8 µg/mL (≈ 3.13 µM)

**Q.** And the EC50 [9]?
**A.** 1.3 µg/mL (≈ 2.26 µM)

**Q.** Which results are given for `Clc1ccc(C(COCc2ccc(OCc3ccc(OCc4ccccc4)cc3)cc2)Cn2cncn2)c(Cl)c1` (racemic)?
**A.** EC50 [1]: > 200 µg/mL; MIC [2]: > 100 µg/mL; EC50 [3]: 0.2 µg/mL (≈ 0.348 µM); EC50 [4]: 0.18 µg/mL (≈ 0.313 µM); EC50 [6]: 100 µg/mL (≈ 174 µM); EC50 [8]: 0.16 µg/mL (≈ 0.278 µM); EC50 [9]: 0.2 µg/mL (≈ 0.348 µM)

**Q.** What does the source list for `Clc1ccc(C(COCc2cccs2)Cn2cncn2)c(Cl)c1` (racemic)?
**A.** EC50 [1]: 1.5 µg/mL (≈ 4.07 µM); MIC [2]: 200 µg/mL (≈ 543 µM); EC50 [3]: 0.1 µg/mL (≈ 0.272 µM); EC50 [4]: 0.2 µg/mL (≈ 0.543 µM); EC50 [5]: 0.2 µg/mL (≈ 0.543 µM); EC50 [6]: 2 µg/mL (≈ 5.43 µM); MIC [7]: 100 µg/mL (≈ 272 µM); EC50 [8]: 1.2 µg/mL (≈ 3.26 µM); EC50 [9]: 0.7 µg/mL (≈ 1.9 µM)

**Q.** How did the EC50 [1] turn out when `C=C(C)COCC(Cn1cncn1)c1ccc(Cl)cc1Cl` (racemic) was run?
**A.** 13 µg/mL (≈ 39.8 µM)

**Q.** What about the MIC [2] of the same compound?
**A.** 150 µg/mL (≈ 460 µM)

**Q.** And the EC50 [3]?
**A.** 0.25 µg/mL (≈ 0.766 µM)

**Q.** And the EC50 [4]?
**A.** 0.15 µg/mL (≈ 0.46 µM)

**Q.** And the EC50 [5]?
**A.** 0.1 µg/mL (≈ 0.307 µM)

**Q.** What about the EC50 [6] of the same compound?
**A.** 1.2 µg/mL (≈ 3.68 µM)

**Q.** And the MIC [7]?
**A.** 50 µg/mL (≈ 153 µM)

**Q.** And the EC50 [8]?
**A.** 0.5 µg/mL (≈ 1.53 µM)

**Q.** What about the EC50 [9] of the same compound?
**A.** 0.75 µg/mL (≈ 2.3 µM)

**Q.** `CC(C)=CCOCC(Cn1cncn1)c1ccc(Cl)cc1Cl` (racemic) was tested. Which EC50 [1] did it give?
**A.** 40 µg/mL (≈ 118 µM)

**Q.** What about the MIC [2] of the same compound?
**A.** 160 µg/mL (≈ 470 µM)

**Q.** What about the EC50 [3] of the same compound?
**A.** 0.22 µg/mL (≈ 0.647 µM)

**Q.** And the EC50 [4]?
**A.** 0.18 µg/mL (≈ 0.529 µM)

**Q.** And the EC50 [5]?
**A.** 0.13 µg/mL (≈ 0.382 µM)

**Q.** What about the EC50 [6] of the same compound?
**A.** 0.9 µg/mL (≈ 2.65 µM)

**Q.** And the MIC [7]?
**A.** 100 µg/mL (≈ 294 µM)

**Q.** What about the EC50 [8] of the same compound?
**A.** 1 µg/mL (≈ 2.94 µM)

**Q.** And the EC50 [9]?
**A.** 0.5 µg/mL (≈ 1.47 µM)

**Q.** `C=C(Cl)COCC(Cn1cncn1)c1ccc(Cl)cc1Cl` (racemic) was tested. Which EC50 [1] did it give?
**A.** 12 µg/mL (≈ 34.6 µM)

**Q.** And the MIC [2]?
**A.** > 100 µg/mL

**Q.** And the EC50 [3]?
**A.** 0.5 µg/mL (≈ 1.44 µM)

**Q.** And the EC50 [4]?
**A.** 0.23 µg/mL (≈ 0.664 µM)

**Q.** What about the EC50 [6] of the same compound?
**A.** 0.8 µg/mL (≈ 2.31 µM)

**Q.** And the EC50 [8]?
**A.** 0.5 µg/mL (≈ 1.44 µM)

**Q.** What about the EC50 [9] of the same compound?
**A.** 2 µg/mL (≈ 5.77 µM)

**Q.** How did the EC50 [1] turn out when `Clc1ccc(C(COC/C=C/c2ccccc2)Cn2cncn2)c(Cl)c1` (racemic) was run?
**A.** 40 µg/mL (≈ 103 µM)

**Q.** And the MIC [2]?
**A.** 140 µg/mL (≈ 361 µM)

**Q.** And the EC50 [3]?
**A.** 0.1 µg/mL (≈ 0.258 µM)

**Q.** And the EC50 [4]?
**A.** 0.2 µg/mL (≈ 0.515 µM)

**Q.** What about the EC50 [5] of the same compound?
**A.** 0.18 µg/mL (≈ 0.464 µM)

**Q.** What about the EC50 [6] of the same compound?
**A.** 3 µg/mL (≈ 7.73 µM)

**Q.** What about the MIC [7] of the same compound?
**A.** 10 µg/mL (≈ 25.8 µM)

**Q.** And the EC50 [8]?
**A.** 1.3 µg/mL (≈ 3.35 µM)

**Q.** And the EC50 [9]?
**A.** 0.47 µg/mL (≈ 1.21 µM)

**Q.** With `Clc1ccc(C(COCCCc2ccccc2)Cn2cncn2)c(Cl)c1` (racemic) as the compound, how does the EC50 [1] read?
**A.** 18 µg/mL (≈ 46.1 µM)

**Q.** And the MIC [2]?
**A.** 200 µg/mL (≈ 512 µM)

**Q.** And the EC50 [3]?
**A.** 0.15 µg/mL (≈ 0.384 µM)

**Q.** And the EC50 [4]?
**A.** 0.18 µg/mL (≈ 0.461 µM)

**Q.** And the EC50 [5]?
**A.** 0.19 µg/mL (≈ 0.487 µM)

**Q.** And the EC50 [6]?
**A.** 2.3 µg/mL (≈ 5.89 µM)

**Q.** And the MIC [7]?
**A.** 100 µg/mL (≈ 256 µM)

**Q.** What about the EC50 [8] of the same compound?
**A.** 2.3 µg/mL (≈ 5.89 µM)

**Q.** What about the EC50 [9] of the same compound?
**A.** 1.3 µg/mL (≈ 3.33 µM)

**Q.** With `N#CCCOCC(Cn1cncn1)c1ccc(Cl)cc1Cl` (racemic) as the compound, how does the EC50 [1] read?
**A.** 32 µg/mL (≈ 98.4 µM)

**Q.** And the MIC [2]?
**A.** 250 µg/mL (≈ 769 µM)

**Q.** What about the EC50 [3] of the same compound?
**A.** 4 µg/mL (≈ 12.3 µM)

**Q.** What about the EC50 [4] of the same compound?
**A.** 4 µg/mL (≈ 12.3 µM)

**Q.** And the EC50 [5]?
**A.** 8.5 µg/mL (≈ 26.1 µM)

**Q.** What about the EC50 [6] of the same compound?
**A.** 18 µg/mL (≈ 55.4 µM)

**Q.** What about the MIC [7] of the same compound?
**A.** 60 µg/mL (≈ 185 µM)

**Q.** What about the EC50 [8] of the same compound?
**A.** 20 µg/mL (≈ 61.5 µM)

**Q.** And the EC50 [9]?
**A.** 32 µg/mL (≈ 98.4 µM)
